ChEMBL document CHEMBL3580569, “N-Substituted Quinolinonyl Diketo Acid Derivatives as HIV Integrase Strand Transfer Inhibitors and Their Activity against RNase H Function of Reverse Transcriptase” (J Med Chem, 2015)

How the values were obtained:
[1] = Selectivity index, ratio of CC50 for human HeLa-CD4-LTR-beta-gal cells to EC50 for HIV-1 3B infected in human HeLa-CD4-LTR-beta-gal cells; assay type: toxicity; details: read-out: Ratio CC50/EC50
[2] = target: Human immunodeficiency virus type 1 reverse transcriptase (Human immunodeficiency virus 1) (UniProt Q72547); assay: Inhibition of RNase H function of HIV1 reverse transcriptase using DNA/RNA hybrid as substrate at 10 uM by fluorescence spectrometer analysis
Outline: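 RNase H activity of HIV-1 RT was measured with an RNA/DNA hybrid substrate at 250 nM final, with 150–800 ng RT, in 50 mM Tris-HCl pH 8.0, 60 mM KCl, 10 mM MgCl2 and 1% DMSO, against DMSO-only wells. Fluorescence (ex 485/em 520 nm) was read each minute over 10 min at 37 °C. Percent inhibition at 10 μM = 100(v0−vi)/v0 from initial rates, run in triplicate.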

[3] = target: T1, Human immunodeficiency virus type 1 integrase (Human immunodeficiency virus 1, UniProt Q7ZJM1)
[4] = test system: Human immunodeficiency virus 1; assay: Antiviral activity against HIV-1 3B infected in human HeLa-CD4-LTR-beta-gal cells assessed as inhibition of viral replication by SpectraMax GEMINI-XS plate reader analysis; assay type: functional, organism-based; details: Human immunodeficiency virus 1, 3B
Outline: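 HeLa-CD4-LTR-β-gal cells kept in DMEM, 10% serum, 0.5 mg/mL G418; seeded 10000 cells/well the day before. Drug 3-fold serially diluted over six points on cells (top 50 μM), then fresh medium or concentrated HIV-1(IIIB) supernatant added.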

HeLa = assay: Cytotoxicity against human HeLa-CD4-LTR-beta-gal cells after 24 hrs by ATPlite reagent based luminescence analysis; assay type: cell-based
[5] = target: T1, Human immunodeficiency virus type 1 integrase; remark: listed apart in the source
[6] = target: Human immunodeficiency virus type 1 reverse transcriptase (Human immunodeficiency virus 1, UniProt Q72547); assay: Inhibition of RNase H function of HIV1 reverse transcriptase using DNA/RNA hybrid as substrate by fluorescence spectrometer analysis

T1 sequence (Q7ZJM1 whole entry): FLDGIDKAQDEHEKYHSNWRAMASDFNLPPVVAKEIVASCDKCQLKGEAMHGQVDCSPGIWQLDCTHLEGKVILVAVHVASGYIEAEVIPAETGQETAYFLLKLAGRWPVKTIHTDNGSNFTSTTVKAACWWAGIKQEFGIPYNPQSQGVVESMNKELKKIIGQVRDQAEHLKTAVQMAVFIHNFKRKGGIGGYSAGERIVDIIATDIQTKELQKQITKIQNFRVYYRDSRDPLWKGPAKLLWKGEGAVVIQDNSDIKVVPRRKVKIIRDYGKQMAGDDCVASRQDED

Row | SMILES | selectivity ratio [1] | inhibition [2] | IC50 [3] | EC50 [4] | CC50 (HeLa) | IC50 [5] | IC50 [6]
1 | CCOC(=O)/C(O)=C/C(=O)c1cn(Cc2ccc(F)c(F)c2)c2ccccc2c1=O | > 5.1 | 24% | 5.5 µM | 9.8 µM | > 50 µM | – | –
2 | CCOC(=O)/C(O)=C/C(=O)c1cn(Cc2ccncc2)c2ccccc2c1=O | – | -5.6% | 14 µM | > 50 µM | – | > 333 µM | –
3 | CCOC(=O)/C(O)=C/C(=O)c1cn(Cc2cccc(Cl)c2F)c2ccccc2c1=O | > 5 | 21% | 1.08 µM | 10 µM | > 50 µM | 1.08 µM | –
4 | CCOC(=O)/C(O)=C/C(=O)c1cn(Cc2ccc3ccccc3n2)c2ccccc2c1=O | – | 4.4% | 3.5 µM | > 50 µM | – | > 1000 µM | –
5 | CCOC(=O)/C(O)=C/C(=O)c1cn(Cc2ccccc2F)c2cc(Cl)ccc2c1=O | > 4.5 | 2.8% | – | 11 µM | > 50 µM | – | –
6 | O=C(O)/C(O)=C/C(=O)c1cn(Cc2ccc3ccccc3n2)c2ccccc2c1=O | – | 16.4% | 0.4 µM | > 50 µM | – | 70 µM | –
7 | CCOC(=O)/C(O)=C/C(=O)c1cn(Cc2ccccc2F)c2ccccc2c1=O | > 33.4 | 2.8% | 0.28 µM | 1.5 µM | > 50 µM | 125 µM | –
8 | CCOC(=O)/C(O)=C/C(=O)c1cn(Cc2c(F)cccc2F)c2ccccc2c1=O | > 250 | 4.1% | 0.25 µM | < 0.2 µM | > 50 µM | > 12.3 µM | –
9 | O=C(O)/C(O)=C/C(=O)c1cn(Cc2ccccc2)c2ccccc2c1=O | – | 9.6% | 0.034 µM | 15.5 µM | > 50 µM | 4 µM | –
10 | O=C(O)/C(O)=C/C(=O)c1cn(Cc2cccc(F)c2)c2ccccc2c1=O | > 1.8 | 2.4% | 0.015 µM | 28.2 µM | > 50 µM | 4.6 µM | –
11 | Cc1ccc(Cn2cc(C(=O)/C=C(\O)C(=O)O)c(=O)c3ccccc32)c(C)c1 | – | – | 7 µM | > 50 µM | – | – | 19.6 µM
12 | CCOC(=O)/C(O)=C/C(=O)c1cn(Cc2cccc(F)c2)c2ccccc2c1=O [RDS-1624] | > 29.4 | -9.4% | 4.9 µM | 1.7 µM | > 50 µM | > 12.3 µM | –
13 | CCOC(=O)/C(O)=C/C(=O)c1cn(Cc2ccc(F)c(Cl)c2)c2ccccc2c1=O | > 2.9 | 18% | 3.1 µM | 17.4 µM | > 50 µM | 266 µM | –
14 | CCOC(=O)/C(O)=C/C(=O)c1cn(Cc2ccccc2)c2ccccc2c1=O | > 50 | -3.3% | 0.7 µM | 1 µM | > 50 µM | > 1000 µM | –
15 | CCOC(=O)/C(O)=C/C(=O)c1cn(CCCCc2ccccc2)c2ccccc2c1=O | – | 19.4% | 120 µM | > 50 µM | – | > 333 µM | –
16 | COc1cccc(Cn2cc(C(=O)/C=C(\O)C(=O)O)c(=O)c3ccccc32)c1 [RDS-2161] | – | 1.9% | 0.14 µM | > 50 µM | – | > 4.1 µM | –
17 | O=C(O)/C(O)=C/C(=O)c1cn(CCCCc2ccccc2)c2ccccc2c1=O | – | 33% | < 0.45 µM | > 50 µM | – | > 333 µM | –
18 | O=C(O)/C(O)=C/C(=O)c1cn(Cc2ccc(F)c(Cl)c2)c2c(Cl)cccc2c1=O | – | 16% | 0.096 µM | 50 µM | – | 9.8 µM | –
19 | CCOC(=O)/C(O)=C/C(=O)c1cn(Cc2cc(C)cc(C)c2)c2ccccc2c1=O | – | 21% | 1.3 µM | > 50 µM | – | – | –
20 | O=C(O)/C(O)=C/C(=O)c1cn(Cc2ccncc2)c2ccccc2c1=O | – | -2.6% | 16 µM | > 50 µM | – | > 1000 µM | –
21 | CCOC(=O)/C(O)=C/C(=O)c1cn(Cc2cccc(OC)c2)c2ccccc2c1=O | 5.2 | 4.9% | 16 µM | 8.5 µM | 44 µM | > 333 µM | –
22 | Cc1nnc(C(=O)NC(C)(C)c2nc(C(=O)NCc3ccc(F)cc3)c(O)c(=O)n2C)o1 | – | – | – | – | > 50 µM | – | –
23 | CCOC(=O)/C(O)=C/C(=O)c1cn(Cc2ccc(Cl)cc2)c2ccccc2c1=O | – | 16.1% | > 37 µM | > 50 µM | – | > 37 µM | –
24 | O=C(O)/C(O)=C/C(=O)c1cn(Cc2ccc3ccccc3c2)c2ccccc2c1=O | > 10.4 | 40.7% | < 0.45 µM | 4.8 µM | > 50 µM | 18 µM | –

Row | SMILES | selectivity ratio [1] | inhibition [2] | IC50 [3] | EC50 [4] | CC50 (HeLa) | IC50 [5] | IC50 [6]
25 | O=C(O)/C(O)=C/C(=O)c1cn(Cc2ccc(F)c(Cl)c2)c2ccccc2c1=O | – | 25% | 0.19 µM | > 50 µM | – | 21 µM | –
26 | CCOC(=O)/C(O)=C/C(=O)c1cn(Cc2cc(F)ccc2F)c2ccccc2c1=O | – | 30% | 3.7 µM | > 50 µM | – | – | –
27 | O=C(O)/C(O)=C/C(=O)c1cn(Cc2ccc(Cl)cc2Cl)c2ccccc2c1=O | – | – | 2.3 µM | > 50 µM | – | – | 44.7 µM
28 | CCOC(=O)/C(O)=C/C(=O)c1cn(Cc2ccc(C)cc2C)c2ccccc2c1=O | – | 33% | > 111 µM | > 50 µM | – | – | > 50 µM
29 | COc1ccc(Cn2cc(C(=O)/C=C(\O)C(=O)O)c(=O)c3ccccc32)cc1 | – | 45.8% | 0.51 µM | > 50 µM | – | 28 µM | > 50 µM
30 | CCOC(=O)/C(O)=C/C(=O)c1cn(Cc2ccc(F)cc2F)c2ccccc2c1=O | > 86.2 | 3% | 2.2 µM | 0.58 µM | > 50 µM | – | –
31 | CCOC(=O)/C(O)=C/C(=O)c1cn(Cc2ccc(F)c(Cl)c2)c2c(Cl)cccc2c1=O | – | 24% | 25.1 µM | > 50 µM | – | > 333 µM | –
32 | O=C(O)/C(O)=C/C(=O)c1cn(Cc2c(Cl)cccc2Cl)c2ccccc2c1=O | – | 86.3% | 0.27 µM | > 50 µM | – | – | 10 µM
33 | CCOC(=O)/C(O)=C/C(=O)c1cn(Cc2ccccc2OC)c2ccccc2c1=O [20, RDS-2163] | > 19.2 | 11.4% | 1.4 µM | 2.6 µM | > 50 µM | > 333 µM | –
34 | CCOC(=O)/C(O)=C/C(=O)c1cn(Cc2cc(F)cc(F)c2)c2ccccc2c1=O | > 1.5 | 24% | 11 µM | 32.4 µM | > 50 µM | – | –
35 | O=C(O)/C(O)=C/C(=O)c1cn(Cc2cc(F)ccc2F)c2ccccc2c1=O | – | 37% | 3.2 µM | > 50 µM | – | – | > 50 µM
36 | Cc1cc(C)cc(Cn2cc(C(=O)/C=C(\O)C(=O)O)c(=O)c3ccccc32)c1 | – | – | 0.05 µM | > 50 µM | – | – | 37.8 µM
37 | O=C(O)/C(O)=C/C(=O)c1cn(Cc2ccc([N+](=O)[O-])cc2)c2ccccc2c1=O | – | – | 0.64 µM | > 50 µM | – | 27 µM | 47 µM
38 | O=C(O)/C(O)=C/C(=O)c1cn(Cc2cc(F)cc(F)c2)c2ccccc2c1=O | – | 30% | 0.22 µM | > 50 µM | – | – | > 50 µM
39 | CCOC(=O)/C(O)=C/C(=O)c1cn(Cc2ccc(OC)cc2)c2ccccc2c1=O | – | 10% | > 37 µM | > 50 µM | – | > 37 µM | –
40 | O=C(O)/C(O)=C/C(=O)c1cn(Cc2ccc(F)cc2)c2cc(Cl)c(Cl)cc2c1=O | – | – | – | – | – | > 50 µM | –
41 | CCOC(=O)/C(O)=C/C(=O)c1cn(Cc2ccc3ccccc3c2)c2ccccc2c1=O | – | 29.7% | 32 µM | > 50 µM | – | > 333 µM | –
42 | O=C(O)/C(O)=C/C(=O)c1cn(Cc2cccc(Cl)c2F)c2ccccc2c1=O | > 2.1 | 12% | 0.018 µM | 23.4 µM | > 50 µM | 1.75 µM | –
43 | CCOC(=O)/C(O)=C/C(=O)c1cn(Cc2ccc(O)cc2)c2ccccc2c1=O | > 1.6 | 26% | 1.4 µM | 30.9 µM | > 50 µM | > 333 µM | –
44 | O=C(O)/C(O)=C/C(=O)c1cn(Cc2ccc(O)cc2)c2ccccc2c1=O | – | – | 0.45 µM | > 50 µM | – | > 37 µM | 9.5 µM
45 | CCOC(=O)/C(O)=C/C(=O)c1cn(Cc2ccc(Cl)cc2Cl)c2ccccc2c1=O | – | 51% | > 111 µM | > 50 µM | – | – | > 50 µM
46 | CCOC(=O)/C(O)=C/C(=O)c1cn(Cc2ccc([N+](=O)[O-])cc2)c2ccccc2c1=O | – | 31.9% | > 37 µM | > 50 µM | – | > 37 µM | –
47 | COc1cc2c(cc1Cc1cccc(Cl)c1F)c(=O)c(C(=O)O)cn2[C@H](CO)C(C)C | – | – | – | 0.0142 µM | > 50 µM | – | –
